Data reported in ChEMBL document CHEMBL4400581, “First Example of Catalytic Synthesis of Difurazanohexahydrohexaazapyrenes and in Vitro Study of Their Antitumor Activity” (2019).

Legend:
Format in all cases: functional
[1] = test system: Jurkat; assay: Cytotoxicity against human Jurkat cells by MTT assay
Method in brief: (§1)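 Cytotoxicity was measured by MTT assay across a range of concentrations in human tumour lines, with etoposide as the reference drug. Results are expressed as CC50.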

[2] = test system: HeLa; assay: Cytotoxicity against human HeLa cells by MTT assay; method in brief: as §1
[3] = test system: K562; assay: Cytotoxicity against human K562 cells by MTT assay; method in brief: as §1
[4] = test system: U-937; assay: Cytotoxicity against human U937 cells by MTT assay; method in brief: as §1

Compound: C1CCC(N2CN3c4nonc4N4CN(C5CCCC5)CN5c6nonc6N(C2)C3C45)C1 (centres undefined)
- Activity [1]: Dose-dependent effect
- CC50 [1]: 510 nM
- Activity [2]: Dose-dependent effect
- CC50 [2]: 980 nM
- Activity [3]: Dose-dependent effect
- CC50 [3]: 640 nM
- Activity [4]: Dose-dependent effect
- CC50 [4]: 570 nM

Compound: C1CC1N1CN2c3nonc3N3CN(C4CC4)CN4c5nonc5N(C1)C2C34 (centres undefined)
- Activity [1]: Dose-dependent effect
- CC50 [1]: 270 nM
- Activity [2]: Dose-dependent effect
- CC50 [2]: 420 nM
- Activity [3]: Dose-dependent effect
- CC50 [3]: 310 nM
- Activity [4]: Dose-dependent effect
- CC50 [4]: 250 nM

Compound: C1CCCC(N2CN3c4nonc4N4CN(C5CCCCCC5)CN5c6nonc6N(C2)C3C45)CC1 (centres undefined)
- Activity [1]: Dose-dependent effect
- CC50 [1]: 570 nM
- Activity [2]: Dose-dependent effect
- CC50 [2]: 1210 nM
- Activity [3]: Dose-dependent effect
- CC50 [3]: 690 nM
- Activity [4]: Dose-dependent effect
- CC50 [4]: 590 nM
